Laboratory results: ChEMBL document CHEMBL3286351, “Antibacterial evaluation of structurally amphipathic, membrane active small cationic peptidomimetics: synthesized by incorporating 3-amino benzoic acid as peptidomimetic element” (Eur J Med Chem, 2014)
In brackets after ≈: the same amount, converted by molar mass. Activity calls are given as the source filed them. No cut-off for these calls is given here. Where a SMILES comes first, the peptide text is derived from it. [ ]: non-standard residue; d: D form. 3Abz = Nc1cccc(C(=O)O)c1; Orn = NCCC[CH](N)C(=O)O

Key:
Staphylococcus aureus [1] = assay: Bactericidal activity against Staphylococcus aureus MTCC 3160 assessed as number of bacteria at 4 times MIC measured within 30 mins by time kill assay (reference value: 10^6 CFU/ml); type: functional
Summary of the method: (§1)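 Time-kill assay. […] Aliquots taken at fixed intervals were serially diluted and plated on Mueller-Hinton agar. CFU were counted after 24 h at 37 °C. Two independent experiments, each in triplicate.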

Staphylococcus aureus [2] = assay: Antibacterial activity against Staphylococcus aureus MTCC 3160 assessed as growth inhibition after 18 hrs by CLSI microdilution broth assay; type: functional; conditions: MTCC 3160, 18 h
Escherichia coli [3] = assay: Bactericidal activity against Escherichia coli MTCC 723 assessed as number of bacteria at 4 times MIC measured within 30 mins by time kill assay (reference value: 10^6 CFU/ml); type: functional; summary of the method: as §1
alpha chymotrypsin = assay: Proteolytic stability assessed as alpha chymotrypsin (unknown origin)-mediated compound degradation by measuring compound remaining after 4 days by RP-HPLC analysis; type: ADME; conditions: human, read-out: Stability
Summary of the method: (§2)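 Compound at 1 mg/mL in 0.1 M NH4HCO3 (pH 8.2) combined with trypsin or α-chymotrypsin solution (1 mg enzyme per 50 mL of the same buffer) at 37 °C. Aliquots taken over time and quenched with 10% formic acid. Remaining compound quantified by C18 RP-HPLC. An enzyme-free control was run for each test.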

Staphylococcus aureus [4] = assay: Antibacterial activity against methicillin-resistant Staphylococcus aureus ATCC BAA-1720 assessed as growth inhibition after 18 hrs by CLSI microdilution broth assay; type: functional; conditions: ATCC BAA-1720, 18 h
Summary of the method: (§3)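 Modified CLSI broth microdilution in Mueller-Hinton broth. Wells held 90 µL of about 2 × 10^5 CFU/mL inoculum plus 10 µL of serially diluted peptidomimetic, range 0.7-100 µg/mL. Plates were incubated overnight with agitation at 37 °C and absorbance read at 600 nm after 18 h. Controls: inoculum without compound, and uninoculated broth. Run in triplicate.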

[5] = Membrane permeabilization in mammalian membrane model consisting large unilamellar vesicle of dipalmitoylphosphatidylcholine:cholesterol at ratio of 10:1 assessed as calcein release at 15 ug/ml after 5 mins by fluorescence assay; type: cell membranes
Summary of the method: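 LUVs of DPPC/cholesterol 10:1 (w/w) loaded with calcein, extruded through 100 nm filters, and cleared of free dye on Sephadex G-50. Diluted to 40 µM lipid in calcein-free buffer (150 mM NaCl, 0.1 mM EDTA). Calcein release read at ex 490/em 520 nm, normalized to Triton X-100 lysis.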

[6] = Induction of hemolysis in human RBC assessed as hemoglobin release after 1 hr by microtiter plate reader analysis; type: cell-based, Erythrocyte
Summary of the method: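 Freshly isolated human RBCs washed three times in PBS (35 mM phosphate, 150 mM NaCl, pH 7.2) and used as a 4% (v/v) suspension. Mixed 1:1 with twofold serial dilutions of compound, incubated 1 h at 37 °C without agitation, then centrifuged. Supernatant A540 read. PBS defined 0% and 1% Triton X-100 defined 100% lysis; HC50 and HC10 derived.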

Lipid bilayer [7] = assay: Membrane permeabilization in bacterial membrane model consisting large unilamellar vesicle of dipalmitoylphosphatidylcholine:dipalmitoylphosphatidylglycerol at ratio of 7:3 assessed as calcein release at 5 ug/ml after 90 mins by fluorescence assay; type: cell membranes
Summary of the method: (§4)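 LUVs of DPPC:DPPG 7:3 (w/w) loaded with 70 mM calcein (150 mM NaCl, 0.1 mM EDTA, pH 7.4). Made by freeze-thaw and extrusion through 100 nm filters; free dye removed on Sephadex G-50; diameter 110-130 nm. Diluted to 40 µM lipid and exposed to 5-15 µg/mL compound. Fluorescence read at ex 490/em 520 nm each minute for 20 min, then every 10 min. Triton X-100 defined 100% release.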

Lipid bilayer [8] = assay: Membrane permeabilization in bacterial membrane model consisting large unilamellar vesicle of dipalmitoylphosphatidylcholine:dipalmitoylphosphatidylglycerol at ratio of 7:3 assessed as calcein release at 15 ug/ml after 90 mins by fluorescence assay; type: cell membranes; summary of the method: as §4
[9] = tested on: Staphylococcus epidermidis; assay: Antibacterial activity against methicillin-resistant Staphylococcus epidermidis ATCC 51625 assessed as growth inhibition after 18 hrs by CLSI microdilution broth assay; type: functional; conditions: ATCC 51625, 18 h; summary of the method: as §3
Pseudomonas aeruginosa = assay: Antibacterial activity against Pseudomonas aeruginosa MTCC 2295 assessed as growth inhibition after 18 hrs by CLSI microdilution broth assay; type: functional; conditions: MTCC 2295, 18 h
HaCaT [10] = assay: Cytotoxicity against human HaCaT cells assessed as decrease in cell viability after 24 hrs by MTT assay; type: cell-based
Summary of the method: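 HaCaT keratinocytes grown as a monolayer in DMEM with 10% FBS and penicillin/streptomycin, 37 °C, 5% CO2. Seeded 24 h, then exposed to compound for 24 h. MTT (5 mg/mL stock in PBS) added for 4 h; formazan dissolved in isopropanol and read at 570 nm. Growth inhibition calculated relative to medium-only controls. Two independent experiments in triplicate.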

Escherichia coli [11] = assay: Induction of membrane damage in Escherichia coli at 4 times MIC after 2 hrs by DAPI/propidium iodide staining based fluorescence microscopy; type: functional, organism-based
Summary of the method: (§5)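 Stained with PI (5 µg/mL) for 15 min in the dark at 0 °C, washed, then DAPI (10 µg/mL) for 15 min in the dark at 0 °C. Untreated cells processed identically as controls. Imaged by fluorescence microscopy with a 60× oil objective.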

Staphylococcus aureus [12] = assay: Antibacterial activity against Staphylococcus aureus MTCC 3160 assessed as growth inhibition treated for 16 days by two-fold dilution assay; type: functional, organism-based
Bacillus subtilis = assay: Antibacterial activity against Bacillus subtilis MTCC 2763 assessed as growth inhibition after 18 hrs by CLSI microdilution broth assay; type: functional; conditions: MTCC 2763, 18 h
Lipid bilayer [13] = assay: Membrane permeabilization in bacterial membrane model consisting large unilamellar vesicle of dipalmitoylphosphatidylcholine:dipalmitoylphosphatidylglycerol at ratio of 7:3 assessed as calcein release after 5 mins by fluorescence assay; type: cell membranes; summary of the method: as §4
HaCaT [14] = assay: Cytotoxicity against human HaCaT cells at 100 to 500 ug/ml after 24 hrs by LDH release assay; type: cell-based
Summary of the method: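 HaCaT cells (DMEM with 10% FBS, 37 °C, 5% CO2) seeded for 24 h, then treated with varying concentrations for 24 h. LDH measured at 490 nm in both supernatant and trypsinized cell lysate with a non-radioactive kit. % release = supernatant/(supernatant + lysate) × 100. Two independent experiments in triplicate.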

[15] = Selectivity ratio of HC50 for hemolysis in human RBC to MIC for Staphylococcus aureus
[16] = Retention time of the compound by HPLC analysis; type: physicochemical
Summary of the method: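 Analytical RP-HPLC on a C18 column (5 µm, 4.6 × 250 mm) at room temperature. Run a linear gradient of 0.5-60% acetonitrile containing 0.05% TFA against water containing 0.05% TFA at 0.5 mL/min.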

Staphylococcus aureus [17] = assay: Antibacterial activity against methicillin-resistant Staphylococcus aureus ATCC BAA-1720 assessed as growth inhibition treated for 16 days by two-fold dilution assay; type: functional, organism-based
Summary of the method: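 Serial-passage resistance study. Start from the initial MIC by broth microdilution, then expose cells to doubling dilutions in triplicate wells. After each 18 h incubation, pool the wells with the highest concentration still showing visible growth and re-inoculate at about 2 × 10^6 CFU/mL.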

Escherichia coli [18] = assay: Antibacterial activity against Escherichia coli MTCC 723 assessed as growth inhibition after 18 hrs by CLSI microdilution broth assay; type: functional; conditions: MTCC 723, 18 h
Staphylococcus aureus [19] = assay: Induction of membrane damage in Staphylococcus aureus at 4 times MIC after 2 hrs by DAPI/propidium iodide staining based fluorescence microscopy; type: functional, organism-based; summary of the method: as §5
Plasma = assay: Stability in human plasma assessed as compound degradation after 24 hrs by RP-HPLC analysis; type: ADME, cell-free; conditions: 24 h
Summary of the method: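 Compound (1 mg/mL stock in water; 50 µL) added to 1 mL fresh heparinized human plasma and held at 37 °C. Samples taken at 30 min, 1, 2, 6, 12 and 24 h. Proteins precipitated with 95% ethanol, cooled at 4 °C for 15 min and centrifuged at 18,000 g. Supernatant analyzed by RP-HPLC with UV detection at 280 nm.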

[20] = Proteolytic stability assessed as trypsin (unknown origin)-mediated compound degradation by measuring compound remaining after 4 days by RP-HPLC analysis; type: ADME; conditions: human, 96 h; summary of the method: as §2
[21] = Proteolytic stability assessed as alpha chymotrypsin (unknown origin)-mediated compound degradation after 24 hrs by RP-HPLC analysis; type: ADME; conditions: human; summary of the method: as §2

`NCCCC(NC(=O)C(Cc1c[nH]c2ccccc12)NC(=O)c1cccc(NC(=O)C(Cc2c[nH]c3ccccc23)NC(=O)C(CCCN)NC(=O)C(N)Cc2c[nH]c3ccccc23)c1)C(N)=O` (stereo unspecified) (H-W[Orn]W[3Abz]W[Orn]-NH2; configuration not given here) showed a CFU/ml (Staphylococcus aureus [1]) of 1000, an MIC (Staphylococcus aureus [2]) of 6.25 µg/mL (≈ 6.77 µM) and a CFU/ml (Escherichia coli [3]) of 1000. For the same compound, the remaining at 96 h (alpha chymotrypsin) was 70%, the MIC (Staphylococcus aureus [4]) was 5 µg/mL (≈ 5.42 µM) and the Activity [5] was “inactive”. For the same compound, the HC10 ([6]; erythrocyte, 1 h) was 100 µg/mL, the HC50 at 1 h ([6]; red blood cells) was 390 µg/mL and the Activity (Lipid bilayer [7]) was 23%. For the same compound, the Activity (Lipid bilayer [8]) was 48%, the MIC [9] was 6.25 µg/mL (≈ 6.77 µM) and the MIC (Pseudomonas aeruginosa) was 15.5 µg/mL (≈ 16.8 µM). The Activity (HaCaT [10]) was “Dose-dependent effect”, the Activity (Escherichia coli [11]) was “Active” and the inhibition (Staphylococcus aureus [12]) was “Active”. The MIC (Bacillus subtilis) was 25 µg/mL (≈ 27.1 µM), the Activity (Lipid bilayer [13]) was “Dose-dependent effect” and the Activity (HaCaT [14]) was “Toxic”. For the same compound, the Selectivity ratio [15] was 62.4, the Retention_time [16] was 25.378 min and the inhibition (Staphylococcus aureus [17]) was “Active”. The MIC (Escherichia coli [18]) was 20 µg/mL (≈ 21.7 µM), the Activity (Staphylococcus aureus [19]) was “Active” and the Stability (Plasma) was “Stable”. The Stability [20] was “Stable” and the Stability [21] was “Stable”.
